Assay outcomes deposited in PubChem BioAssay by Broad Institute.
SIRT5 inh – SIRT5 desuccinylase inhibitors, primary screen, biochemical, fluorescence imaging, single point, set 5. NAD-dependent protein deacylase sirtuin-5, mitochondrial (Homo sapiens), Q9NXA8. Purified SirT5, succinyl-peptide AMC, trypsin-coupled fluorescence. inhibition, % at 15 µM. 330,000 tested, 1.1% active; in the data active = inhibition above about 15%
Target sequence (Q9NXA8 whole entry, looked up): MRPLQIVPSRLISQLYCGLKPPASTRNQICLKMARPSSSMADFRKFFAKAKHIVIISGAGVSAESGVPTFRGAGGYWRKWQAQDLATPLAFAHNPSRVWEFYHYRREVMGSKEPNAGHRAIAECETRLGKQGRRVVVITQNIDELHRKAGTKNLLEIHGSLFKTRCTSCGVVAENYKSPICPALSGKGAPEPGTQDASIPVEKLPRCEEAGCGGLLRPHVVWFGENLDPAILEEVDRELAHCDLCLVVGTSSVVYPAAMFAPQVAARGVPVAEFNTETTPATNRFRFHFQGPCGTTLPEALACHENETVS
E-sel inducer – E-selectin induction in HUVECs, primary screen, imaging, HUVEC, immunofluorescence imaging, single point; 260,000 tested, 0.37% active; P16581; normalized: neutral wells 0, TNF-alpha wells 100; AID 686992, 2013; activation, % at 7.58 µM;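 active = mean E-selectin-positive cell signal at least 10% of the positive control, reached in at least 60% of replicates, without over 20% cell loss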
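System: HUVEC / Compound: single concentration / Signal: immunofluorescence imaging / Read-out: percent E-selectin-positive cells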
DENV2 CPE rescue – inhibitors of DENV2 cytopathic effect, primary screen, cell-based, plate reader, single concentration | CPE inhibition, % at 9.99 µM | 350,000 tested, 1.7% active | DENV2-infected cells, cytopathic effect rescue | AID 651640, 2012; in the data active = CPE inhibition above about 20%, passing the limit was not always enough; tested in BHK-21 cells;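 also: 0% = median of neutral control wells and 100% = median of positive control wells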
The depositor's hits bear a star. An excerpt weighted towards active compounds, which were near 2.8% of everything screened.

Screening Cc1cc(NC(=O)c2ccc(Cl)cc2)n(CCC#N)n1 returned SIRT5 inh -12 and DENV2 CPE rescue 9.
For CO[C@H]1CN(C)C(=O)c2ccc(NC(=O)C3CC3)cc2OC[C@H](C)N(C(C)=O)C[C@@H]1C the results were SIRT5 inh -2, E-sel inducer 0 and DENV2 CPE rescue -4.
Screening C[C@@H]1CCCCO[C@H](CN(C)Cc2ccc3c(c2)OCO3)[C@@H](C)CN([C@H](C)CO)C(=O)c2cc(NC(=O)NC3CCCCC3)ccc2O1 returned SIRT5 inh -4, E-sel inducer 0 and DENV2 CPE rescue inconclusive.
For C[C@@H]1CN([C@@H](C)CO)S(=O)(=O)c2ccc(C3=CCCC3)cc2O[C@@H]1CN(C)Cc1ccccc1 the results were SIRT5 inh 11, E-sel inducer 0 and DENV2 CPE rescue -1.
`CCc1ccc(NC(=O)COc2ccc3c(c2)OCO3)cc1` gave SIRT5 inh -2, E-sel inducer 0 and DENV2 CPE rescue 47*.
Screening CC1CCN(c2nc3c(N)ncnc3n2[C@@H]2O[C@H](CO)[C@@H](O)[C@H]2O)CC1 returned SIRT5 inh 1, E-sel inducer 0 and DENV2 CPE rescue -7.
For CCC(=O)N1[C@H](CO)[C@H](c2ccc(-c3ccccc3)cc2)[C@@H]1CNC(=O)COC the results were E-sel inducer 0 and DENV2 CPE rescue 0.
Screening N#C[C@@H]1[C@H](c2ccccc2C2=CCCCC2)[C@H](CO)N1C(=O)CN1CCOCC1 returned SIRT5 inh -1, E-sel inducer 0 and DENV2 CPE rescue 6.
For C[C@@H]1CN([C@H](C)CO)S(=O)(=O)c2ccc(C#Cc3ccccc3F)cc2O[C@H]1CN(C)C(=O)Cc1cccnc1 the results were SIRT5 inh 5, E-sel inducer 0 and DENV2 CPE rescue -11.
N#CC(=Nc1cccc(F)c1)C1=C(O)c2ccccc2C1=O was read as SIRT5 inh 2, E-sel inducer 0 and DENV2 CPE rescue 32*.
For O=C(O)CN1C(=O)/C(=C\c2ccccc2OCc2ccc(Cl)cc2Cl)SC1=S the results were SIRT5 inh 1, E-sel inducer 1 and DENV2 CPE rescue 3.
Screening Cc1ccc(/C=N/NC(=O)CNC(=O)COc2ccccc2)cc1 returned SIRT5 inh 0 and DENV2 CPE rescue -8.
For CCNC(=O)C[C@@H]1CC[C@@H]2[C@H](COc3ccc(NC(=O)c4ccccc4Cl)cc3C(=O)N2C)O1 the results were E-sel inducer 0 and DENV2 CPE rescue 1.
Screening C[C@@H]1CN([C@H](C)CO)C(=O)c2cccc(NS(=O)(=O)c3ccc(Cl)cc3)c2O[C@H]1CN(C)Cc1ccccc1 returned SIRT5 inh -3, E-sel inducer 0 and DENV2 CPE rescue 25*.
C[C@@H]1CN([C@H](C)CO)C(=O)c2cccc(NS(C)(=O)=O)c2O[C@H]1CN(C)Cc1ccc(C(=O)Nc2ccccc2N)cc1 was read as SIRT5 inh 2 and DENV2 CPE rescue -1.
For C[C@H](CO)N1C[C@H](C)[C@H](CN(C)C(=O)c2ccccc2)Oc2cc(C3=CCCCC3)ccc2S1(=O)=O the results were SIRT5 inh 7, E-sel inducer 0 and DENV2 CPE rescue 93*.
COc1cc(/C=N/NC(=O)c2cc(-c3ccccc3Cl)nc3ccccc23)cc(OC)c1O was read as SIRT5 inh -2 and DENV2 CPE rescue 7.
For COc1ccc(S(=O)(=O)Nc2ccc3c(c2)C(=O)N([C@H](C)CO)C[C@H](C)[C@H](CN(C)S(=O)(=O)c2ccccc2)OCCCC[C@@H](C)O3)cc1 the results were E-sel inducer 0 and DENV2 CPE rescue -9.
`COc1ccccc1N1C(=O)C2CCC(c3ccccc3)CC2C1=O` (stereo unspecified) gave SIRT5 inh 0 and DENV2 CPE rescue 23*.
`C[C@@H]1CCCCO[C@@H](CN(C)CC2CC2)[C@@H](C)CN([C@H](C)CO)C(=O)c2cc(NS(C)(=O)=O)ccc2O1` gave SIRT5 inh -5, E-sel inducer 0 and DENV2 CPE rescue 10.
`CNC(=S)N1CCC(C(=O)c2ccc(Cl)cc2)CC1` gave SIRT5 inh -2, E-sel inducer 0 and DENV2 CPE rescue 22*.
Screening CCn1c(C)cc(/C=C2/SC(=S)N(CC(=O)O)C2=O)c1C returned SIRT5 inh 15* and E-sel inducer -6.
`CC(=O)N1[C@H](CO)[C@@H]2c3ccccc3N(C(=O)c3ccccc3)C[C@@H]21` gave E-sel inducer 0.
